Reference: ChEMBL document CHEMBL3784969, “Pharmacokinetics of flutamide in patients with renal insufficiency” (Br J Clin Pharmacol, 1999)

Test system: Homo sapiens
Assay: Clearance in patient with renal insufficiency at 250 mg, po administered first dose followed by 14 days wash out period and administered second dose 4 hrs prior to hemodialysis measured during hemodialysis treatment by gas chromatography
Assay type: ADME, organism-based
Settings: in vivo
How it was run: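 Group V haemodialysis males (CLcr <5 ml min−1 1.73 m−2). Single oral 250 mg flutamide (two 125 mg capsules) right after HD; after 14-day washout, same dose 4 h before HD lasting 2–4 h. Venous samples to 48 h, arterial/venous during HD, dialysate in hourly blocks. GC with 63Ni electron-capture detection. CL(HD) = dialysate Ae(HD)/arterial AUC(HD); renal CL = Ae(0,48)/AUC(0,48 h).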

SMILES: CC(C)C(=O)Nc1ccc([N+](=O)[O-])c(C(F)(F)F)c1 [FLUTAMIDE]
- CL: 21.4 mL/min
